Test results as given in ChEMBL document CHEMBL2203161 (Bioorg Med Chem, 2012).
Activity calls are given as the source filed them. The calls are words filed in the database; no cut-off is given here.

Legend:
[1] = molecular target: T1, Seed linoleate 13S-lipoxygenase-1 (Glycine max, UniProt P08170); test: Inhibition of soybean lipoxygenase-1 assessed as formation of 13-HPOD from linoleic acid preincubated for 10 mins measured by real-time spectrophotometric analysis
T1 sequence (P08170 whole entry): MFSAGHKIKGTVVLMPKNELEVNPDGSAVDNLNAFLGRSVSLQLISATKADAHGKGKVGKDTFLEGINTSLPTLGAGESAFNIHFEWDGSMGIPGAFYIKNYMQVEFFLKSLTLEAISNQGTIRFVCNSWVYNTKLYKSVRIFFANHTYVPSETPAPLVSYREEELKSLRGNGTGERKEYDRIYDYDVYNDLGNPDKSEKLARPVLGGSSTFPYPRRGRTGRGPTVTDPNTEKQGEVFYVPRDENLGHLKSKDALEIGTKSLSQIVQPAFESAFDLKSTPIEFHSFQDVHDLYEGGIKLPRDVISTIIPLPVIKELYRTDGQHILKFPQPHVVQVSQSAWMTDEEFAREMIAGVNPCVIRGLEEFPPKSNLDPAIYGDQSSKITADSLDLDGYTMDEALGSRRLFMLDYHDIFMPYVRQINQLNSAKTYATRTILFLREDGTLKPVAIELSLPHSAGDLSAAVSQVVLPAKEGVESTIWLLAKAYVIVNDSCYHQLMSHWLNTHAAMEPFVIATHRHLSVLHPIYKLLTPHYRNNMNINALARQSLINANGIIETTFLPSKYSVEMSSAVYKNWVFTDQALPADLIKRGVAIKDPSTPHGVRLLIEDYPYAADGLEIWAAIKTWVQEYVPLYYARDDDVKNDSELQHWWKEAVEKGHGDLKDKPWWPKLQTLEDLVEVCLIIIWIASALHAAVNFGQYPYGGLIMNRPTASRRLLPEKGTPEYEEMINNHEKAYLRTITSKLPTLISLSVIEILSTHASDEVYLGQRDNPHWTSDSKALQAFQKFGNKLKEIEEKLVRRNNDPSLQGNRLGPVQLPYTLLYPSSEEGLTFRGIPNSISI

[2] = molecular target: T2, Probable linoleate 9S-lipoxygenase 5 (Solanum tuberosum) (UniProt Q43191); test: Inhibition of potato 5-lipoxygenase assessed as residual activity preincubated for 10 mins measured by real-time spectrophotometric analysis
T2 sequence (whole entry): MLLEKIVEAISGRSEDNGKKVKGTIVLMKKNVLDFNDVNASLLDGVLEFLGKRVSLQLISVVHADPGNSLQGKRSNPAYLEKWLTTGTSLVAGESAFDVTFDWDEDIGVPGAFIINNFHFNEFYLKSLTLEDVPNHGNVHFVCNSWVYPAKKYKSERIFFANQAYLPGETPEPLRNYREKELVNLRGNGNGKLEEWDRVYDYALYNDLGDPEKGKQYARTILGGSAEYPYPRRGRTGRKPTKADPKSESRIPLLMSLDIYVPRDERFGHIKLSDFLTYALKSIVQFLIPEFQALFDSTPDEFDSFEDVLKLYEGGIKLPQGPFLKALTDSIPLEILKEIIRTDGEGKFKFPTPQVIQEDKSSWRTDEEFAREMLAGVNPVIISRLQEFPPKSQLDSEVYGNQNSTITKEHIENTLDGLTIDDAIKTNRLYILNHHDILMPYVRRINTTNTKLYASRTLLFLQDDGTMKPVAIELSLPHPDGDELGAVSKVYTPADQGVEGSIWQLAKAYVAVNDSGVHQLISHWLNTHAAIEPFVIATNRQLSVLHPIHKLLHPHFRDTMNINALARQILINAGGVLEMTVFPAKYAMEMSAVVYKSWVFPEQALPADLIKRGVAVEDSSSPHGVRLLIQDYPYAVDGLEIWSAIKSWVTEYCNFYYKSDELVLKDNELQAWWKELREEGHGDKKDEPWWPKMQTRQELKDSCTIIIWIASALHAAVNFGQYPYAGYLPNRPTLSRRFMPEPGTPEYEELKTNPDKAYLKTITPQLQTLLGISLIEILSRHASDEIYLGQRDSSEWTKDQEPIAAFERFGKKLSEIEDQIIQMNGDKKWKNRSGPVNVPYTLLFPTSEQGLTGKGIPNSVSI
Summary of the method: (§1)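 Single-concentration screen against soybean LOX-1 and potato 5-LOX. Enzyme preincubated 10 min with 50 µM compound. Formation of conjugated diene 13-HPOD from linoleic acid followed spectrophotometrically in real time. Residual activity given as percent of blank without inhibitor. Average of three independent experiments with standard deviations.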

[3] = molecular target: T3, Seed linoleate 13S-lipoxygenase-1 (Glycine max) (UniProt P08170); test: Inhibition of soybean lipoxygenase-1 assessed as formation of 13-HPOD from linoleic acid preincubated for 10 mins measured by real-time spectrophotometric analysis
T3 sequence (whole entry): T1 sequence (P08170 whole entry)

[4] = Critical micelles concentration of the compound in 0.2 M borate buffer at pH 9; format: physicochemical
Summary of the method: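 Surface tension plotted against log concentration in 0.2 M borate buffer pH 9.0 at 19 °C (SLO-1 assay conditions). CMC read from the plot.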

[5] = molecular target: T1, Seed linoleate 13S-lipoxygenase-1; test: Inhibition of soybean lipoxygenase-1 assessed as inhibition constant for enzyme-substrate-inhibitor complex by Lineweaver-Burk plot
Summary of the method: (§2)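 SLO-1 conversion of linoleic acid monitored spectrophotometrically in 0.2 M borate buffer pH 9.0 with no inhibitor or after preincubation with 6 or 11 µM inhibitor. Vmax and Km (apparent) taken from Lineweaver–Burk intercepts. Ki (free enzyme) and K'i (substrate-bound enzyme) calculated with a mixed-inhibition model. n=3, ±S.D.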

[6] = molecular target: T1, Seed linoleate 13S-lipoxygenase-1; test: Inhibition of soybean lipoxygenase-1 assessed as inhibition constant for enzyme-inhibitor complex by Lineweaver-Burk plot
Summary of the method: as §2

[7] = molecular target: T2, Probable linoleate 9S-lipoxygenase 5 (Solanum tuberosum); test: Activation of potato 5-lipoxygenase assessed as residual activity at 50 uM preincubated for 10 mins measured by real-time spectrophotometric analysis relative to untreated control
Summary of the method: as §1

[8] = molecular target: T2, Probable linoleate 9S-lipoxygenase 5 (Solanum tuberosum); test: Activation of potato 5-lipoxygenase assessed as increase in residual activity preincubated for 10 mins measured by real-time spectrophotometric analysis by Lineweaver-Burk plot
Summary of the method: (§3)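 Potato 5-LOX kinetics: enzyme preincubated without activator or with activator at 12.5, 25 and 50 µM. Conjugated diene formation from linoleic acid followed spectrophotometrically in real time, in 0.1 M phosphate buffer pH 6.3. Lineweaver–Burk plots drawn. K_A, α and β derived from re-plots of 1/Δslope and 1/Δintercept using the non-essential activation equation. n=3, ±S.D.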

[9] = molecular target: T2, Probable linoleate 9S-lipoxygenase 5 (Solanum tuberosum); test: Activation of potato 5-lipoxygenase assessed as binding constant for substrate bound enzyme preincubated for 10 mins measured by real-time spectrophotometric analysis by Lineweaver-Burk plot
Summary of the method: as §3

[10] = Critical micelles concentration of the compound in 0.1 M phosphate buffer at pH 6.3; format: physicochemical
Summary of the method: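 Surface tension measured against log concentration in 0.1 M phosphate buffer pH 6.3 at 25 °C (potato 5-LOX assay conditions). CMC read from the plot.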

[11] = molecular target: T2, Probable linoleate 9S-lipoxygenase 5 (Solanum tuberosum); test: Activation of potato 5-lipoxygenase assessed as increase in residual activity preincubated for 10 mins measured by real-time spectrophotometric analysis
Summary of the method: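 Potato 5-LOX in 0.1 M phosphate buffer pH 6.3, preincubated with a range of activator concentrations or without compound (control). Formation of […] from linoleic acid monitored spectrophotometrically in real time. Activity expressed against control. Mean of three independent experiments ±S.D.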

[12] = molecular target: T2, Probable linoleate 9S-lipoxygenase 5 (Solanum tuberosum); test: Activation of potato 5-lipoxygenase assessed as increase in enzyme catalytic rate preincubated for 10 mins measured by real-time spectrophotometric analysis relative to untreated control
Summary of the method: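 Non-essential activation analysis of potato 5-LOX in 0.1 M phosphate buffer pH 6.3. Linoleic acid conversion read spectrophotometrically after preincubation with 0, 12.5, 25 or 50 µM activator. β, the change in catalytic constant, is taken from the re-plot of 1/Δintercept from Lineweaver–Burk plots. Three independent experiments.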

[13] = molecular target: T2, Probable linoleate 9S-lipoxygenase 5 (Solanum tuberosum); conditions: 50 uM
[14] = molecular target: T2, Probable linoleate 9S-lipoxygenase 5 (Solanum tuberosum); conditions: 6 uM

O=C(O)c1c(O)cc(O)cc1CCc1ccc(Cc2nc3ccccc3o2)cc1
IC50 [1]: 58.5 µM | inhibition [2]: inactive

CCCCCCCCCCCCCCCc1cccc(O)c1C(=O)OC
inhibition [3]: inactive

CCCCCCCc1ccc(CCc2cc(O)cc(O)c2C(=O)O)cc1
IC50 [1]: 11.1 µM | CMC [4]: 436 µM | Ki [5]: 15.7 µM | inhibition [2]: inactive | Ki [6]: 9.8 µM

O=C(O)c1c(O)cccc1CCc1ccc2nc(-c3ccccc3)oc2c1
inhibition [3]: Active | inhibition [2]: inactive

CCCCCCCCCCCCCCOc1cccc(O)c1C(=O)O
IC50 [1]: 55.4 µM | Activity [7]: Active | fold change (FC) [7]: 3 | Ka [8]: 1.8 mM | Ka [9]: 24 µM | CMC [10]: 208 µM | Activity [11]: Dose-dependent effect | fold change (FC) [12]: 1.4

CCCCCCCCCCCCCCCc1cccc(O)c1C(=O)O [ANACARDIC ACID]
CMC [4]: 390 µM | inhibition [13]: 50% | inhibition [14]: 30%

CCCCCCCCCCCCCCCc1cc(O)cc(O)c1C(=O)O
inhibition [3]: Active | inhibition [2]: inactive

CCCCCCCc1ccc(CCc2cccc(O)c2C(=O)O)cc1
Activity [7]: Active | fold change (FC) [7]: 3
